{"data": "Assay results from different studies", "TACR2": "Substance-K receptor (TACR2, Homo sapiens, UniProt P21452)", "HDAC8": "Histone deacetylase 8 (HDAC8, Homo sapiens, UniProt Q9BY41)", "HTR1D": "5-hydroxytryptamine receptor 1D (HTR1D, Homo sapiens, UniProt P28221)", "ALOX5": "Polyunsaturated fatty acid 5-lipoxygenase (ALOX5, Homo sapiens, UniProt P09917)", "note": "Compare with care: the assays were run in different laboratories."}
{"SMILES": "Oc1cccc(Nc2nc(-c3ccc(F)cc3F)cs2)c1", "target": "TACR2", "test": "cell-free assay", "setting": "10 µM", "inhibition [%]": 31.5}
{"SMILES": "CC(=O)O[C@@H]1c2c(ccc3ccc(=O)oc23)OC(C)(C)[C@@H]1OC(=O)C1(C)OC1C (stereo partly shown)", "target": "HDAC8", "test": "enzyme activity, inhibitor", "setting": "10 µM", "inhibition [%]": 43.5}
{"SMILES": "CCN1CCN(Cc2ccc(NC(=O)c3ccc(C)c(/C=C/c4cnc5[nH]ccc5c4OC)c3)cc2C(F)(F)F)CC1", "target": "Mitogen-activated protein kinase kinase kinase 4 (MAP3K4, Homo sapiens, UniProt Q9Y6R4)", "test": "target engagement in cells, inhibitor, chemoproteomics", "system": "A-375", "setting": "50 nM", "inhibition [%]": -0.65}
{"SMILES": "COc1cc(Cl)c(C(=O)N[C@@H](CN[C@H]2CC[C@@H](N)CC2)Cc2ccc(C#N)cc2)cc1-c1ccc(CN[C@H](C)c2ccc(C)cc2)o1", "target": "Somatostatin receptor type 4 (SSTR4, Homo sapiens, UniProt P31391)", "test": "calcium signal, antagonist", "setting": "10 µM", "inhibition [%]": 12}
{"SMILES": "N#Cc1cc(Cn2c(N3CCCC3)nc3ccccc32)ccc1F", "target": "HTR1D", "test": "cell-free assay", "setting": "10 µM", "inhibition [%]": -36.9}
{"SMILES": "CC1(C)CC[C@]2(C)CC[C@]3(C)[C@H]4CC=C5[C@@H](CC[C@H](O)C5(C)C)[C@]4(C)CC[C@@]3(C)[C@@H]2C1", "target": "HDAC8", "test": "enzyme activity, inhibitor", "setting": "10 µM", "inhibition [%]": 44.8}
{"SMILES": "O=C(c1ccc(F)cc1)N(Cc1ccccc1)C1CCCCC1", "target": "Mu-type opioid receptor (OPRM1, Homo sapiens, UniProt P35372)", "test": "ligand displacement", "setting": "10 µM", "inhibition [%]": 6}
{"SMILES": "Cc1occ(O)c(=O)c1C(=O)O", "target": "ALOX5", "test": "enzyme activity, inhibitor, fluorescence", "setting": "1 mM", "inhibition [%]": "> 70"}
{"SMILES": "O=c1c(O[C@@H]2O[C@H](CO)[C@@H](O)[C@H](O)[C@H]2O)c(-c2ccc(O)cc2)oc2cc(O)cc(O)c12", "target": "HDAC8", "test": "enzyme activity, inhibitor", "setting": "10 µM", "inhibition [%]": 14.8}
{"SMILES": "O=C1N=C(N2CCCCN2)S/C1=C\\c1ccc(F)cc1O", "target": "TACR2", "test": "ligand displacement, radioligand", "setting": "10 µM", "inhibition [%]": "< 10"}
{"SMILES": "COc1cc2c3c(c1OC)-c1cc4c(cc1CC3N(C)CC2c1ccccc1)OCO4 (stereo not shown)", "target": "HTR1D", "test": "ligand displacement, radioligand", "setting": "10 µM", "inhibition [%]": "< 50"}
{"SMILES": "CCOC(=O)C1=C(C)NC(c2ccccc2)=C(C(=O)OCc2ccccc2)C1C#Cc1ccccc1 (stereo not shown)", "target": "Adenosine receptor A3 (Mus musculus, UniProt Q61618)", "test": "ligand displacement, radioligand", "setting": "10 µM, cell membranes", "inhibition [%]": 32}
{"SMILES": "C/C=C(/C)C(=O)O[C@@H]1[C@H](OC(C)=O)c2c(ccc3ccc(=O)oc23)OC1(C)C", "target": "HDAC8", "test": "enzyme activity, inhibitor", "setting": "10 µM", "inhibition [%]": 40.9}
{"SMILES": "O=C(c1ccc(Cl)cc1)N(Cc1ccccc1)C1CCCCC1", "target": "TACR2", "test": "cell-free assay", "setting": "10 µM", "inhibition [%]": 15}
{"SMILES": "O=C(/C=C/c1ccc(O)c(O)c1)O[C@@H]1C[C@](O)(C(=O)O)C[C@@H](O)[C@H]1O", "target": "HDAC8", "test": "enzyme activity, inhibitor", "setting": "10 µM", "inhibition [%]": 58.2}
{"SMILES": "Cc1occc(=S)c1O", "target": "ALOX5", "test": "enzyme activity, inhibitor, fluorescence", "setting": "1 mM", "inhibition [%]": "> 70"}
